In brackets after ≈: the same amount, converted by molar mass.
Key:
[1] = tested on: Acinetobacter calcoaceticus; assay: Antibacterial activity against aminoglycoside-resistant Acinetobacter calcoaceticus expressing AAC(6')-1 by broth microdilution method; type: functional
In short: (§1)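 Clinical aminoglycoside-resistant isolates were each carrying a single aminoglycoside-modifying enzyme. […] MICs were determined by CLSI broth microdilution.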

[2] = tested on: Pseudomonas aeruginosa; assay: Antibacterial activity against Pseudomonas aeruginosa expressing AAC(6')-2 by broth microdilution method; type: functional
[3] = tested on: Pseudomonas aeruginosa; assay: Antibacterial activity against Pseudomonas aeruginosa expressing mexXY operon by broth microdilution method; type: functional
In short: (§2)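 MICs were measured by broth microdilution following CLSI guidance. The strains formed a 25-strain screening panel with diverse aminoglycoside resistance mechanisms. The panel included Gram-negative and S. aureus strains carrying key aminoglycoside-modifying enzymes, strains with altered permeability or efflux, and an armA ribosomal methyltransferase strain.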

[4] = tested on: Acinetobacter; assay: Antibacterial activity against aminoglycoside-resistant Acinetobacter spp. expressing APH(3')-6 by broth microdilution method; type: functional; in short: as §1
[5] = tested on: Serratia marcescens; assay: Antibacterial activity against aminoglycoside-resistant Serratia marcescens expressing ANT(2''), AAC(6') by broth microdilution method; type: functional; in short: as §2
[6] = tested on: Escherichia coli; assay: Antibacterial activity against aminoglycoside-resistant Escherichia coli expressing armA methylase by broth microdilution method; type: functional; in short: as §2
[7] = tested on: Pseudomonas aeruginosa; assay: Antibacterial activity against Pseudomonas aeruginosa expressing AAC(3)-1 by broth microdilution method; type: functional
[8] = tested on: Klebsiella pneumoniae; assay: Antibacterial activity against Klebsiella pneumoniae ATCC 10031 by broth microdilution method; type: functional; in short: as §2
[9] = tested on: Escherichia coli; assay: Antibacterial activity against aminoglycoside-resistant Escherichia coli expressing AAC(6')-1 by broth microdilution method
[10] = tested on: Escherichia coli; assay: Antibacterial activity against aminoglycoside-resistant Escherichia coli expressing APH(3')-1b by broth microdilution method
[11] = tested on: Pseudomonas aeruginosa; assay: Antibacterial activity against Pseudomonas aeruginosa expressing ANT(4')-2 by broth microdilution method; type: functional; in short: as §2
[12] = tested on: Staphylococcus aureus; assay: Antibacterial activity against aminoglycoside-resistant Staphylococcus aureus expressing APH(2'') + AAC(6') by broth microdilution method; type: functional; in short: as §2
[13] = tested on: Pseudomonas aeruginosa; assay: Antibacterial activity against efflux pump deficient Pseudomonas aeruginosa by broth microdilution method; type: functional
[14] = tested on: Providencia stuartii; assay: Antibacterial activity against aminoglycoside-resistant Providencia stuartii expressing AAC(2')-1 by broth microdilution method
[15] = tested on: Acinetobacter baumannii; assay: Antibacterial activity against aminoglycoside-susceptible Acinetobacter baumannii by broth microdilution method; type: functional
[16] = tested on: Staphylococcus aureus; assay: microbe, parasite or virus in culture; conditions: ATCC 29213
[17] = tested on: Pseudomonas aeruginosa; assay: Antibacterial activity against Pseudomonas aeruginosa ATCC 27853 by broth microdilution method; type: functional
[18] = tested on: Acinetobacter baumannii; assay: Antibacterial activity against Acinetobacter baumannii ATCC 19606 by broth microdilution method; type: functional; conditions: ATCC 19606 = CIP 70.34 = JCM 6841; in short: as §2
[19] = tested on: Escherichia coli; assay: Antibacterial activity against aminoglycoside-resistant Escherichia coli expressing AAC(3)-IVa by broth microdilution method
[20] = tested on: Pseudomonas aeruginosa; assay: Antibacterial activity against wild type Pseudomonas aeruginosa expressing efflux pump by broth microdilution method; type: functional
In short: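 MIC was determined by CLSI broth microdilution, read in μg/ml. The strain came from a 25-strain screening panel with diverse aminoglycoside resistance mechanisms. The panel included strains with changes in permeability or efflux, key aminoglycoside-modifying enzymes and an armA methyltransferase strain.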

[21] = tested on: Staphylococcus aureus; assay: microbe, parasite or virus in culture
[22] = tested on: Escherichia coli; assay: Antibacterial activity against aminoglycoside-resistant Escherichia coli expressing ANT(2'')-1 by broth microdilution method; type: functional; in short: as §1
[23] = tested on: Staphylococcus aureus; assay: microbe, parasite or virus in culture; remark: listed apart in the source
[24] = tested on: Escherichia coli; assay: Antibacterial activity against aminoglycoside-resistant Escherichia coli expressing AAC(3)-2 by broth microdilution method
[25] = tested on: Escherichia coli; assay: Antibacterial activity against Escherichia coli ATCC 25922 by broth microdilution method; type: functional; in short: as §2

## CN[C@@H]1[C@@H](O)[C@@H](O[C@@H]2[C@@H](O)[C@H](O[C@H]3OC(CN)=CC[C@H]3N)[C@@H](N)C[C@H]2N)OC[C@]1(C)O [SISOMICIN]
[1]
  MIC: 32 µg/mL (≈ 71.5 µM)
[2]
  MIC: 32 µg/mL (≈ 71.5 µM)
[3]
  MIC: 1 µg/mL (≈ 2.23 µM)
[4]
  MIC: 0.5 µg/mL (≈ 1.12 µM)
[5]
  MIC: 8 µg/mL (≈ 17.9 µM)
[6]
  MIC: > 64 µg/mL
[7]
  MIC: 32 µg/mL (≈ 71.5 µM)
[8]
  MIC: 0.25 µg/mL (≈ 0.559 µM)
[9]
  MIC: 32 µg/mL (≈ 71.5 µM)
[10]
  MIC: 0.25 µg/mL (≈ 0.559 µM)
[11]
  MIC: 1 µg/mL (≈ 2.23 µM)
[12]
  MIC: > 64 µg/mL
[13]
  MIC: 0.125 µg/mL (≈ 0.279 µM)
[14]
  MIC: 64 µg/mL (≈ 143 µM)
[15]
  MIC: 0.5 µg/mL (≈ 1.12 µM)
[16]
  MIC: 0.5 µg/mL (≈ 1.12 µM)
[17]
  MIC: 0.5 µg/mL (≈ 1.12 µM)
[18]
  MIC: 8 µg/mL (≈ 17.9 µM)
[19]
  MIC: 32 µg/mL (≈ 71.5 µM)
[20]
  MIC: 1 µg/mL (≈ 2.23 µM)
[21]
  MIC: 0.25 µg/mL (≈ 0.559 µM)
[22]
  MIC: 64 µg/mL (≈ 143 µM)
[23]
  MIC: 1 µg/mL (≈ 2.23 µM)
[24]
  MIC: > 64 µg/mL
[25]
  MIC: 0.5 µg/mL (≈ 1.12 µM)

— ChEMBL document CHEMBL1687796, “Synthesis and spectrum of the neoglycoside ACHN-490” (2010)
